Source: ChEMBL document CHEMBL1138258, “Optimizing cell permeation of an antibiotic resistance inhibitor for improved efficacy” (J Med Chem, 2007)

Key:
Escherichia coli = assay: Antibacterial activity against Escherichia coli K12 JM109 overexpressing beta-lactamase; format: functional
Method in brief: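 Broth microdilution in Mueller Hinton broth against E. coli K12 JM109 overexpressing AmpC from a heat-sensitive pOGO plasmid. Ampicillin MIC determined with and without boronic acids; final inoculum 5 × 10^5 CFU/mL; DMSO below 5%.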

[1] = Dissociation constant, pKa of the compound; format: physicochemical
Method in brief: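 UV spectrophotometric determination on 10^-4 M aqueous solutions, by two methods. First, spectra were recorded at pH between 2 and 12 with ionic strength fixed at 0.01. Second, solutions at pH 2 (0.5 N HCl) were titrated with 0.5 N NaOH up to pH 12. pKa was derived with the Henderson-Hasselbalch equation and absorption-spectra extrapolation.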

Structure (SMILES)	MIC (Escherichia coli)	pKa [1]
OB(O)c1cc2cc(CNc3ccc(Cl)c(Cl)c3)ccc2s1	147 µM	6.39
OCc1ccc2sc(B(O)O)cc2c1	–	6.39
OB(O)c1cccc(NCc2ccc3sc(B(O)O)cc3c2)c1	–	6.39
COc1ccc(NCc2ccc3sc(B(O)O)cc3c2)cc1OC	–	6.39
OB(O)c1cc2cc(CN3CCNCC3)ccc2s1	–	6.39
O=CN(C=O)Cc1ccc2sc(B(O)O)cc2c1	92 µM	6.39
CC1(C)S[C@@H]2[C@H](NC(=O)[C@H](N)c3ccccc3)C(=O)N2[C@H]1C(=O)O [AMPICILLIN]	512 µg/mL	–
OB(O)c1cc2cc(CBr)ccc2s1	–	6.39
OB(O)c1cc2ccccc2s1	359 µM	6.39
OB(O)c1cc2cc(COc3ccc(Cl)c(Cl)c3)ccc2s1	–	6.39
OB(O)c1cc2cc(COc3ccccc3)ccc2s1	–	6.39
O=C(O)c1cccc(NCc2ccc3sc(B(O)O)cc3c2)c1	–	6.39
Cc1ccc2sc(B(O)O)cc2c1	117 µM	6.39
OCCN(CCO)Cc1ccc2sc(B(O)O)cc2c1	–	6.39
OB(O)c1cc2cc(CNc3ccc(N4CCOCC4)cc3)ccc2s1	–	6.39
OB(O)c1cc2cc(Cn3ccnc3)ccc2s1	94 µM	6.39
Nn1cn[n+](Cc2ccc3sc(B(O)O)cc3c2)c1	117 µM	6.39
O=C(O)CNCc1ccc2sc(B(O)O)cc2c1	92 µM	6.39
CC(=O)c1ccc(NCc2ccc3sc(B(O)O)cc3c2)cc1	314 µM	6.39
OB(O)c1cc2cc(CSc3ccccc3)ccc2s1	84 µM	6.39
O=[N+]([O-])c1cccc(NCc2ccc3sc(B(O)O)cc3c2)c1	78 µM	6.39
OB(O)c1cc2cc(CNc3ccc(C(O)(C(F)(F)F)C(F)(F)F)cc3)ccc2s1	–	6.39
O=CNCc1ccc2sc(B(O)O)cc2c1	–	6.6
OB(O)c1cc2cc(COCc3ccccc3)ccc2s1	–	6.39
